Assay results pooled from the literature.
Target: Dual specificity mitogen-activated protein kinase kinase 6 (MAP2K6, Homo sapiens, UniProt P52564)
Sequence (P52564 1-334, as in one of the studies): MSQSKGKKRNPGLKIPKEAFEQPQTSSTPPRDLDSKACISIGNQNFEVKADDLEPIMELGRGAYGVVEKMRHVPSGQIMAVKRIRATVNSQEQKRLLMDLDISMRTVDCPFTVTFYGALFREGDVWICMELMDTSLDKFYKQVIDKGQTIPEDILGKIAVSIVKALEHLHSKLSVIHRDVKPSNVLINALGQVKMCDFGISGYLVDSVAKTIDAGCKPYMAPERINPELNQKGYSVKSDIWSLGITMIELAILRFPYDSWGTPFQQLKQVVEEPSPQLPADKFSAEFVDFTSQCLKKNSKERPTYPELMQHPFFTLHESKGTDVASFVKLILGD

| Compound | observed | method | tested at | remaining binding [%] |
| --- | --- | --- | --- | --- |
| O=C(c1ccc(Nc2ncc(Cl)c(-c3cc4ccccc4s3)n2)cc1)N1CCC(N2CCCC2)CC1 | binding | competition with immobilised ligand | 1 µM | 37 |
| F[C@@H]1CCN(c2nccc(-c3cnn4ncccc34)n2)C1 | binding |  | 1 µM | 100 |
| CNC(=O)Nc1ccc2c(c1)CC[C@@]21OC(=O)N(CC(=O)N(Cc2ccc(F)cc2)[C@@H](C)C(F)(F)F)C1=O | cell-free assay | competition with immobilised ligand | 1 µM | 100 |
| CN(C)c1nccc(-c2cnc3ncccn23)n1 | binding |  | 1 µM | 99 |
| O=C(NCCCN1CCOCC1)c1ccc(Nc2nccc(-c3cc4ccccc4s3)n2)cc1 | binding | competition with immobilised ligand | 1 µM | 76 |
| O=C(Nc1c[nH]nc1C(=O)NC1CCNCC1)c1cc(F)cc(F)c1 | binding | competition with immobilised ligand | 1 µM | 100 |
| Cn1nc(C(F)(F)F)cc1-c1cnc(N2CCc3cc(S(=O)(=O)Nc4c(F)cc(Cl)cc4F)cc(N4CCCC4=O)c32)nc1 | cell-free assay | competition with immobilised ligand | 1 µM | 100 |
| COc1ccnn2ncc(-c3ccnc(N(C)C)n3)c12 | binding |  | 1 µM | 100 |
| O=C(c1ccc(Nc2ncc(Cl)c(-c3ccc(Cl)s3)n2)cc1)N1CCC(N2CCCC2)CC1 | binding | competition with immobilised ligand | 1 µM | 29 |
| C[C@H]1CCN(c2nccc(-c3cnn4ncccc34)n2)C1 | binding |  | 1 µM | 100 |
| CS(=O)(=O)N1CCCC(NC(=O)[C@H](CCC2CCCCC2)NC(=O)c2ccc(CNC(=O)c3cnc4ccccn34)cc2)C1 (stereo partly drawn) | cell-free assay | competition with immobilised ligand | 0.1 µM | 72 |
| CN(C)c1ncc(F)c(-c2cnn3ncccc23)n1 | binding |  | 1 µM | 100 |
| CCC(=O)N[C@@H]1CC[C@H](C(=O)N(C)c2ccc(-c3nc4ccccc4o3)cc2)C1 | cell-free assay | competition with immobilised ligand | 1 µM | 100 |
| N[C@@H]1CCN(c2nccc(-c3cnn4ncccc34)n2)C1 | binding |  | 1 µM | 100 |
| FC(F)(F)Oc1cccc(-c2cnc3ccc(-c4ccncc4)nn23)c1 | cell-free assay | competition with immobilised ligand | 5 µM | 84 |
| Cc1c(C(=O)O)cc(-c2ccc(C3CCNCC3)cc2)c2ccc(-c3ccc(C(F)(F)F)cc3)cc12 | binding | competition with immobilised ligand | 1 µM | 100 |
| CCN1CCN(Cc2ccc(C(=O)Nc3ccc(C)c(Oc4ccc5c(c4)CC(=O)N5)c3)cc2C(F)(F)F)CC1 | binding | competition with immobilised ligand | 1 µM | 100 |
| Nc1ncc2c(n1)-c1c([nH]c3ccc(C#CC4CC4)cc13)CCCC2 | binding | competition with immobilised ligand | 1 µM | 100 |
| c1cnn2ncc(-c3ccnc(N4CCC45COC5)n3)c2c1 | binding |  | 1 µM | 100 |
| COc1cnc(Nc2cccc(S(N)(=O)=O)c2)nc1N1CCN(c2ccccc2)CC1 | binding | competition with immobilised ligand | 1 µM | 100 |
| CO[C@@H](C)c1c(Nc2ccc([C@@H](N(C)C(=O)C3CCS(=O)(=O)CC3)C(F)(F)F)cc2)cnc2cc(Cl)nn12 | cell-free assay | competition with immobilised ligand | 1 µM | 92 |
| c1cncc(-c2cccc(Nc3nccc(NC4CCCCC4)n3)c2)c1 | binding | competition with immobilised ligand | 10 µM | 79 |
| COc1ncc2cc3ccccc3nc2c1C#N | cell-free assay | competition with immobilised ligand | 5 µM | 100 |
| CC(=O)C1=C(C)N(c2cccc(C(F)(F)F)c2)C(=O)N[C@@H]1c1ccc(C#N)nc1 | cell-free assay | competition with immobilised ligand | 1 µM | 94.6 |
